{"source": "ChEMBL document CHEMBL1933006", "about": "“Mechanistic analysis of muraymycin analogues: a guide to the design of MraY inhibitors” (J Med Chem, 2011)", "key": {"[1]": {"tested_on": "Staphylococcus aureus", "experiment": "Antibacterial activity against methicillin-sensitive […] Staphylococcus aureus ATCC 29213 after 20 hrs by broth microdilution method", "assay_type": "functional", "details": "ATCC 29213, 20 h", "procedure,_shortened": "(§1)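 NCCLS broth microdilution in cation-adjusted Mueller–Hinton broth. Serial 2-fold compound dilutions were inoculated with 5 × 10⁴ CFU per 0.1 mL and incubated at 35 °C for 20 h before scoring the MIC.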"}, "[2]": {"tested_on": "Enterococcus faecalis", "experiment": "Antibacterial activity against Enterococcus faecalis ATCC 29212 after 20 hrs by broth microdilution method", "assay_type": "functional", "details": "ATCC 29212, 20 h", "procedure,_shortened": "as §1"}, "[3]": {"tested_on": "Staphylococcus aureus", "experiment": "Antibacterial activity against methicillin-resistant Staphylococcus aureus isolate SR3637 after 20 hrs by broth microdilution method", "assay_type": "functional", "details": "isolate SR3637, 20 h", "procedure,_shortened": "as §1"}, "[4]": {"tested_on": "Enterococcus faecium", "experiment": "Antibacterial activity against vancomycin-resistant Enterococcus faecium SR7917 after 20 hrs by broth microdilution method", "assay_type": "functional", "details": "SR7917, 20 h", "procedure,_shortened": "as §1"}, "[5]": {"tested_on": "Enterococcus faecalis", "experiment": "Antibacterial activity against vancomycin-resistant Enterococcus faecalis SR7914 after 20 hrs by broth microdilution method", "assay_type": "functional", "details": "SR7914, 20 h", "procedure,_shortened": "as §1"}, "[6]": {"tested_on": "Enterococcus faecium", "experiment": "Antibacterial activity against Enterococcus faecium ATCC 19434 after 20 hrs by broth microdilution method", "assay_type": "functional", "details": "ATCC 19434, 20 h", "procedure,_shortened": "as §1"}, "[7]": {"biological_target": "T1, Undecaprenyl-phosphate alpha-N-acetylglucosaminyl 1-phosphate transferase (Thermotoga maritima (strain ATCC 43589 / MSB8 / DSM 3109 / JCM 10099), UniProt Q9X1N5)", "T1 sequence (Q9X1N5 whole entry)": "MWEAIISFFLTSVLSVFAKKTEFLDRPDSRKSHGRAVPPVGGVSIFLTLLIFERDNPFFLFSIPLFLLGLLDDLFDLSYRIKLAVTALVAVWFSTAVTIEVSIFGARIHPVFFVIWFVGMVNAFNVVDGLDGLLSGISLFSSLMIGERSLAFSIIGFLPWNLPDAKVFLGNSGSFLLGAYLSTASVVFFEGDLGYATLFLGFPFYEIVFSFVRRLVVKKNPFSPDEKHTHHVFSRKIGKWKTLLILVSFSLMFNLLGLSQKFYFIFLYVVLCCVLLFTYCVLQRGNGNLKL", "experiment": "Inhibition of Thermotoga maritima WecA using radiolabeled UDP-[14C]GlcNAc as substrate after 30 mins", "procedure,_shortened": "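Purified Thermotoga maritima WecA was assayed at pH 8 (100 mM Tris-HCl, 10 mM MgCl₂, 1.1 mM C₅₅-P, 0.16 mM UDP-[¹⁴C]GlcNAc, 92.7 mM Triton X-100), final concentrations. The reaction was started by enzyme, run 30 min at 65 °C and stopped at 100 °C for 1 min. C₅₅-PP-GlcNAc was separated by TLC and scanned. IC50 was relative to a no-inhibitor control, mean of triplicates.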"}, "[8]": {"biological_target": "T2, Phospho-N-acetylmuramoyl-pentapeptide-transferase (Bacillus subtilis (strain 168), UniProt Q03521)", "T2 sequence (Q03521 whole entry)": "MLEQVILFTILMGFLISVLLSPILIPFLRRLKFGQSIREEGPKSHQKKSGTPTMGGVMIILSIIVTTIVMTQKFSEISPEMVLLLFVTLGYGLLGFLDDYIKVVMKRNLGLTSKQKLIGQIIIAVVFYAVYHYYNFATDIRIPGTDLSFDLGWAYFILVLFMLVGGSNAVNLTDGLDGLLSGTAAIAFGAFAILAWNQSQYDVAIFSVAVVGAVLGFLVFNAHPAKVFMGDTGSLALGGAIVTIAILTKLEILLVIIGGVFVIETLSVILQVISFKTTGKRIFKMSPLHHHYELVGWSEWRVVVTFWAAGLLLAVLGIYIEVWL", "experiment": "Noncompetitive inhibition of Bacillus subtilis MraY using […] as substrate after 30 mins by Lineweaver-Burk plot"}, "[9]": {"biological_target": "T2, Phospho-N-acetylmuramoyl-pentapeptide-transferase", "experiment": "Competitive inhibition of Bacillus subtilis MraY using UDP-MurNAc-pentapeptide as substrate after 30 mins by Lineweaver-Burk plot", "procedure,_shortened": "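B. subtilis MraY was assayed at pH 7.5 (100 mM Tris-HCl, 40 mM MgCl₂, 250 mM NaCl, 8.4 mM N-lauroylsarcosine), started by enzyme and run 30 min at 37 °C. Initial rates were taken at 0.25–1.5 mM UDP-MurNAc-[¹⁴C]pentapeptide, fixed 1 mM C₅₅-P, and several inhibitor levels. Lipid I was separated by TLC and scanned. Ki came from Lineweaver–Burk plots assuming a ping-pong Bi Bi mechanism.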"}}, "data": [{"smiles": "CCCCCCCCCCCCCCC[C@@H](NC(=O)[C@H](CCCNC(=N)N)NC(=O)N[C@H](C(=O)O)C(C)C)C(=O)NCCCN[C@H](C(=O)O)[C@H](O[C@@H]1O[C@H](CN)[C@@H](O)[C@H]1O)[C@H]1O[C@@H](n2ccc(=O)[nH]c2=O)[C@H](O)[C@@H]1O", "values": [{"measurement": "MIC", "setting": "[1]", "value": 4, "unit": "µg/mL"}, {"measurement": "MIC", "setting": "[2]", "value": 4, "unit": "µg/mL"}, {"measurement": "MIC", "setting": "[3]", "value": 4, "unit": "µg/mL"}, {"measurement": "MIC", "setting": "[4]", "value": 2, "unit": "µg/mL"}, {"measurement": "MIC", "setting": "[5]", "value": 4, "unit": "µg/mL"}]}, {"smiles": "CCCCCCCCCCCCCCC[C@@H](NC(=O)[C@H](CCCN)NC(=O)N[C@H](C(=O)O)C(C)C)C(=O)NCCCN[C@H](C(=O)O)[C@H](O[C@@H]1O[C@H](CN)[C@@H](O)[C@H]1O)[C@H]1O[C@@H](n2ccc(=O)[nH]c2=O)[C@H](O)[C@@H]1O", "values": [{"measurement": "MIC", "setting": "[1]", "value": 4, "unit": "µg/mL"}, {"measurement": "MIC", "setting": "[2]", "value": 8, "unit": "µg/mL"}, {"measurement": "MIC", "setting": "[3]", "value": 8, "unit": "µg/mL"}, {"measurement": "MIC", "setting": "[4]", "value": 8, "unit": "µg/mL"}, {"measurement": "MIC", "setting": "[5]", "value": 8, "unit": "µg/mL"}]}, {"smiles": "CCCCCCCCCCCCCCC[C@H](NC(=O)[C@@H](NC(=O)OCc1ccccc1)[C@@H]1CCNC(=N)N1)C(=O)NCCCN[C@H](C(=O)O)[C@H](O[C@@H]1O[C@H](CN)[C@@H](O)[C@H]1O)[C@H]1O[C@@H](n2ccc(=O)[nH]c2=O)[C@H](O)[C@@H]1O", "values": [{"measurement": "MIC", "setting": "[1]", "value": 8, "unit": "µg/mL"}, {"measurement": "MIC", "setting": "[2]", "value": 4, "unit": "µg/mL"}, {"measurement": "MIC", "setting": "[3]", "value": 8, "unit": "µg/mL"}, {"measurement": "MIC", "setting": "[4]", "value": 8, "unit": "µg/mL"}, {"measurement": "MIC", "setting": "[5]", "value": 4, "unit": "µg/mL"}]}, {"smiles": "CCCCOc1ccc(-c2ccc(CC[C@@H](NC(=O)[C@@H](NC(=O)N[C@H](C(=O)O)C(C)C)[C@@H]3CCNC(=N)N3)C(=O)NCCCN[C@H](C(=O)O)[C@H](O[C@@H]3O[C@H](CN)[C@@H](O)[C@H]3O)[C@H]3O[C@@H](n4ccc(=O)[nH]c4=O)[C@H](O)[C@@H]3O)cc2)cc1", "values": [{"measurement": "MIC", "setting": "[6]", "value": 4, "unit": "µg/mL"}, {"measurement": "MIC", "setting": "[1]", "value": 64, "unit": "µg/mL"}, {"measurement": "MIC", "setting": "[2]", "value": 32, "unit": "µg/mL"}, {"measurement": "MIC", "setting": "[3]", "value": 64, "unit": "µg/mL"}, {"measurement": "MIC", "setting": "[4]", "value": 8, "unit": "µg/mL"}, {"measurement": "MIC", "setting": "[5]", "value": 64, "unit": "µg/mL"}]}, {"smiles": "CCCCCCCCCCCCCCC[C@@H](NC(=O)[C@@H](NC(=O)N[C@H](C(=O)O)C(C)C)[C@H]1CCNC(=N)N1)C(=O)NCCCN[C@H](C(=O)O)[C@H](O[C@@H]1O[C@H](CN)[C@@H](O)[C@H]1O)[C@H]1O[C@@H](n2ccc(=O)[nH]c2=O)[C@H](O)[C@@H]1O", "values": [{"measurement": "MIC", "setting": "[1]", "value": 4, "unit": "µg/mL"}, {"measurement": "MIC", "setting": "[2]", "value": 2, "unit": "µg/mL"}, {"measurement": "MIC", "setting": "[3]", "value": 2, "unit": "µg/mL"}, {"measurement": "MIC", "setting": "[4]", "value": 4, "unit": "µg/mL"}, {"measurement": "MIC", "setting": "[5]", "value": 4, "unit": "µg/mL"}]}, {"smiles": "CCCCCCCCCCCCCCC[C@H](NC(=O)[C@@H](NC(=O)N[C@H](C(=O)O)C(C)C)[C@H]1CCNC(=N)N1)C(=O)NCCCN[C@H](C(=O)O)[C@H](O[C@@H]1O[C@H](CN)[C@@H](O)[C@H]1O)[C@H]1O[C@@H](n2ccc(=O)[nH]c2=O)[C@H](O)[C@@H]1O", "values": [{"measurement": "MIC", "setting": "[1]", "value": 2, "unit": "µg/mL"}, {"measurement": "MIC", "setting": "[2]", "value": 2, "unit": "µg/mL"}, {"measurement": "MIC", "setting": "[3]", "value": 2, "unit": "µg/mL"}, {"measurement": "MIC", "setting": "[4]", "value": 2, "unit": "µg/mL"}, {"measurement": "MIC", "setting": "[5]", "value": 4, "unit": "µg/mL"}]}, {"smiles": "CC(C)[C@H](NC(=O)N[C@H](C(=O)N[C@H](CCCCCCCc1ccc(-c2ccccc2)cc1)C(=O)NCCCN[C@H](C(=O)O)[C@H](O[C@@H]1O[C@H](CN)[C@@H](O)[C@H]1O)[C@H]1O[C@@H](n2ccc(=O)[nH]c2=O)[C@H](O)[C@@H]1O)[C@@H]1CCNC(=N)N1)C(=O)O", "values": [{"measurement": "MIC", "setting": "[6]", "value": 4, "unit": "µg/mL"}, {"measurement": "MIC", "setting": "[1]", "value": 8, "unit": "µg/mL"}, {"measurement": "MIC", "setting": "[2]", "value": 8, "unit": "µg/mL"}, {"measurement": "MIC", "setting": "[3]", "value": 16, "unit": "µg/mL"}, {"measurement": "MIC", "setting": "[4]", "value": 4, "unit": "µg/mL"}, {"measurement": "MIC", "setting": "[5]", "value": 16, "unit": "µg/mL"}]}, {"smiles": "CCCCCCCCCCCCCCC[C@H](NC(=O)[C@H](CCCNC(=N)N)NC(=O)N[C@H](C(=O)O)C(C)C)C(=O)NCCCN[C@H](C(=O)O)[C@H](O[C@@H]1O[C@H](CN)[C@@H](O)[C@H]1O)[C@H]1O[C@@H](n2ccc(=O)[nH]c2=O)[C@H](O)[C@@H]1O", "values": [{"measurement": "MIC", "setting": "[1]", "value": 2, "unit": "µg/mL"}, {"measurement": "MIC", "setting": "[2]", "value": 2, "unit": "µg/mL"}, {"measurement": "MIC", "setting": "[3]", "value": 2, "unit": "µg/mL"}, {"measurement": "MIC", "setting": "[4]", "value": 1, "unit": "µg/mL"}, {"measurement": "MIC", "setting": "[5]", "value": 2, "unit": "µg/mL"}]}, {"smiles": "CC(C)C[C@H](NC(=O)[C@@H](NC(=O)N[C@H](C(=O)O)C(C)C)[C@@H]1CCN=C(N)N1)C(=O)NCCCN[C@H](C(=O)O)[C@H](O[C@@H]1O[C@H](CN)[C@@H](O)[C@H]1O)[C@H]1O[C@@H](n2ccc(=O)[nH]c2=O)[C@H](O)[C@@H]1O", "note": "[MURAMYCIN D2]", "values": [{"measurement": "IC50", "setting": "[7]", "value": 1230, "unit": "µM"}, {"measurement": "Ki", "setting": "[8]", "value": 0.0076, "unit": "µM"}, {"measurement": "Ki", "setting": "[9]", "value": 0.0076, "unit": "µM"}]}]}
